Assay outcomes from PubChem.
Sampled rows, rich in hits. Any-hit rate of the full collection: about 1.4%.
Calpain2 inh: inhibitors of pig calpain II, primary screen, biochemical, fluorogenic peptide substrate, 1536-well | purified calpain II, 30 min | inhibition, % at 16 µM | 0.37% of 220,000 active | AID 1236, 2008;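 active = inhibition above about 50%, limit read from the data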
thrombin 1536: human alpha-thrombin inhibitors, primary screen, counter-screen for coagulation protease inhibitor project, biochemical, 1536-well, fluorogenic AMC substrate | Prothrombin (Homo sapiens), P00734 | Boc-VPR-AMC fluorogenic substrate cleavage | inhibition, % at 5 µM | 0.26% of 220,000 active;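 active = inhibition at or above 40%; inactive = inhibition below 40%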;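 note: 0% = enzyme with no compound and 100% = wells without enzyme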
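Material: human alpha-thrombin protein. Incubation: reaction at ambient temperature. Technique: fluorescence of released AMC, ex 355 nm, em 460 nm. Control set: no-compound enzyme wells and no-enzyme blanks. Also added: Boc-VPR-AMC substrate, 15 µM final. Buffer or medium: pH 7.5 Tris (50 mM) with NaCl 150 mM, Tween 20 0.05%.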
FXIa inh 1536: human FXIa protease inhibitors, primary screen, biochemical, 1536-well; Coagulation factor XI (Homo sapiens), P03951; purified FXIa, Boc-Glu-Ala-Arg-AMC fluorogenic substrate; inhibition, % at 5 µM; 0.14% of 220,000 active; AID 798, 2007;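 active = inhibition of at least 40%; inactive = inhibition below 40%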;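 note: fluorescence of freed AMC excited at 355 nm; 0% = enzyme without compound and 100% = no enzyme blank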
FXIIa inh 1536: human FXIIa protease inhibitors, primary screen, biochemical, 1536-well; Coagulation factor XII (Homo sapiens), P00748; purified FXIIa, Boc-QGR-AMC fluorogenic substrate, 2 h; inhibition, % at 5 µM; 0.3% of 220,000 active; in the data active = inhibition above about 40%;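 note: 0% = enzyme with no compound and 100% = blank without enzyme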
Target sequence (P00748 20-372 limits assumed): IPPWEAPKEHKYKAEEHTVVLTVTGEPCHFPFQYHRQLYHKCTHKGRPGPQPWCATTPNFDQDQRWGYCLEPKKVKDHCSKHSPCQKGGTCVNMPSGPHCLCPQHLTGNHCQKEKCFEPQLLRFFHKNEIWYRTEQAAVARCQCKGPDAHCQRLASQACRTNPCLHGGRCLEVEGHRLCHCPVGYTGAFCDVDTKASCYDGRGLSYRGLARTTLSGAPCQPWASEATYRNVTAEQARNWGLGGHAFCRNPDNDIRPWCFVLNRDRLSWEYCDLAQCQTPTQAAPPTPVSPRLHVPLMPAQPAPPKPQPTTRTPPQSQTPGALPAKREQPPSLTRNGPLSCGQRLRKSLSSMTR
Target sequence (P00748 373-615 limits assumed): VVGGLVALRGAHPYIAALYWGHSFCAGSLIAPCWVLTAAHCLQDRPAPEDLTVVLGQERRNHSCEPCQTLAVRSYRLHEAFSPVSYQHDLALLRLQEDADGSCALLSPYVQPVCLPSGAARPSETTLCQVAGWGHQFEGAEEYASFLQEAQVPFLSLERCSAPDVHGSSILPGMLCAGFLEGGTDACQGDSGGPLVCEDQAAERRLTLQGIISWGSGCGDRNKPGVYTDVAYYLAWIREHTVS
hK5 inh: human KLK5 protease inhibitors, primary screen, biochemical, 1536-well | inhibition, % at 5 µM | 0.59% of 210,000 active | Kallikrein-5 (Homo sapiens), Q9Y337 | recombinant hK5, fluorogenic AMC substrate cleavage;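 active = inhibition of 40% or more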;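 note: 0% = enzyme controls without compound and 100% = no-enzyme blanks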
* = called active by the depositor; / = not tested or not shown; ! = a repeat was not active.

SMILES	Calpain2 inh	thrombin 1536	FXIa inh 1536	FXIIa inh 1536	hK5 inh
CN1CCN(C(=O)c2cc3c(C(F)(F)F)nn(C)c3s2)CC1	5.6	4.3	-4.9	2.1	47.7*
Fc1cccc(Cn2cc(C(=S)N3CCCCC3)c3ccccc32)c1	65.8*	24.1	-1.1	0.4	-7.1
CCOC(=O)N1CCC(Nc2ncnc3c2cnn3-c2ccc(C)cc2C)CC1	6.0	17.4	14.9	16.7	44.2*
COc1ccc(C)cc1NC(=O)COC(=O)C1CCN(C(=O)c2ccc(Cl)cc2)CC1	20.3	26.8	49.3*	26.3	28.1
COCCNCC(=O)Nc1nc(C)cs1	18.9	14.2	46.3*	101.9*	26.9
CCOC(=O)C(C)n1cnc2sc3c(c2c1=O)CCC3 (configuration not stated)	11.9	18.7	5.6	13.5	40.5*
O=[N+]([O-])c1ccccc1CSc1nc2ccccc2o1	10.3	-2.9	2.4	7.4	-13.5
COc1ccc(Cl)cc1N(CC(=O)NC(C)(C)C)S(=O)(=O)c1ccc(C)c([N+](=O)[O-])c1	46.6	29.1	12.4	20.4	44.8*
COc1ccccc1C(=O)OCc1nc(N)nc(Nc2ccccc2C)n1	11.8	-15.1	-6.3	0.3	-7.2
Cc1cnc(NC(=O)Cc2c[nH]c3ccccc23)s1	-0.7	-4.6	-6.4	-5.7	7.5
CCOC(=O)C1CCCN(S(=O)(=O)c2cccs2)C1 (configuration not stated)	56.8*	-3.5	-1.2	-0.6	-9.1
O=[N+]([O-])c1ccn(-c2nc(-c3ccccc3)cc(C(F)(F)F)n2)n1	-26.8	-15.8	-1.2	7.5	5.9
Cn1nnnc1SCC(=O)NCc1cc([N+](=O)[O-])ccc1O	17.8	3.4	3.6	8.0	4.2
CCOCCn1c(-c2ccc(OC)cc2)nc2ccccc21	8.7	19.1	17.6	53.6*	41.7*
Cc1nnc(NC(=O)c2c(F)cccc2F)s1	-42.4	-2.7	5.8	20.8	-7.2
O=C(NNc1ccccc1)/C(=C\c1cccnc1)NC(=O)c1ccccc1	3.3	-4.1	-1.3	3.7	-0.6
Cc1cc(C)nc(Nc2ccccc2Br)n1	8.8	44.6*	19.9	20.0	58.9*
O=C(NN=C1CCCC1)c1ccccc1OCc1ccc(Cl)cc1	5.7	33.3	51.8*	27.9	37.7
COc1ccccc1NC(=O)c1ccccc1SC	12.1	-4.6	-7.0	6.3	8.7
CC(C)Cc1cc(C(=O)NCc2cccs2)no1	14.1	21.3	7.8	7.7	54.7*
O=C1CC(c2ccco2)CC(O)=C1C=NCCN1CCN(C2CC(=O)N(c3ccccc3)C2=O)CC1 (configuration not stated)	4.0	-2.0	1.3	9.7	1.9
O=S(=O)(Nc1ccccc1)c1ccc(-c2csnn2)cc1	16.8	18.5	26.3	43.4*	25.8
C=CCc1cccc(/C=N/NC(=O)CCCNc2ccc(C)cc2)c1O	21.5	20.5	8.2	4.8	46.9*
O=C(O)c1cccc(N/C(=N\S(=O)(=O)c2ccccc2)c2ccccc2)c1	5.2	0.6	1.8	7.1	7.4
O=C(NCCc1ccncc1)Nc1ccc(F)cc1	-1.8	3.2	-1.5	9.7	2.5
SMILES	Calpain2 inh	thrombin 1536	FXIa inh 1536	FXIIa inh 1536	hK5 inh
CCN(CC)C(=O)c1sc(NC(=O)Cc2ccccc2)c(C#N)c1C	29.7	23.4	15.0	18.3	40.8*
Cn1nc(C(F)(F)F)c(-c2ccccc2)c1NC(=O)CSCC(=O)O	-2.6	-3.1	2.3	6.5	-3.2
COc1ccc(NC(=O)C2CCCN(S(=O)(=O)c3cccc4cccnc34)C2)c(OC)c1 (configuration not stated)	124.0*	21.0	12.8	32.8	112.7*
COc1cccc(C(=O)NNC(=O)Cc2ccc([N+](=O)[O-])cc2)c1	28.2	44.1*	-11.1	-7.9	10.5
O=C(O)Cn1c(SCc2ccccc2)nc2ccccc21	16.2	1.5	4.0	11.5	-5.0
NS(=O)(=O)c1cccc(NC(=O)CSc2nc3ccccc3[nH]2)c1	4.5	-1.5	7.0	10.0	-4.4
O=C1NN=C(c2ccc(Cl)cc2)CC1c1cccc(Br)c1 (configuration not stated)	53.9*	3.4	-3.1	2.0	-5.6
Cc1ccc(Cl)cc1NS(=O)(=O)c1c(C)[nH]c(=O)[nH]c1=O	13.6	103.9*	-2.8	-0.2	30.1
CN(C)S(=O)(=O)c1cccc(C(=O)OCC(=O)N2c3ccccc3NC(=O)C2(C)C)c1	5.6	-0.6	0.5	12.8	-17.6
Cc1cccc(NC2(C(F)(F)F)N=C3SCCN3C2=O)n1 (configuration not stated)	-10.2	-11.2	-0.7	-3.1	-15.9
CCCCNC(=O)CCCCC(=O)N/N=C/c1ccccc1Cl	1.1	0.3	3.3	5.9	-20.7
COc1ccc(CN(C)C(=S)Nc2ccc(Cl)cc2)cc1	29.5	-0.6	27.2	42.4*	30.0
O=C(Cc1cccs1)NCC1CCCO1 (configuration not stated)	-41.7	-3.2	-5.0	1.7	-16.0
CCOC(=O)C(=O)N(Nc1ccccc1C)c1ccccc1C	10.9	-11.9	-4.0	4.2	0.1
Cc1ccc(CNc2nc(Cl)c(C#N)s2)cc1	75.6*	-2.8	-2.5	3.6	-3.2
CCC(CC)c1nnc(NC(=O)Oc2ccccc2)s1	28.2	2.4	29.7	42.9*	2.2
CC(C)c1ccc(C(=O)NC(=S)NCc2cccnc2)cc1	52.6*	18.0	-2.6	7.9	19.7
Nc1ccc(O)c2c1C(=O)c1ccccc1C2=O	-13.7	3.1	11.9	0.1	-27.7
Cc1ccc(S(=O)(=O)N(C)CC(=O)Nc2ccccc2)cc1	12.3	13.7	15.3	23.0	53.4*
CCCCNC(=O)C(=O)NCCCn1ccnc1	1.7	-1.3	-5.4	6.6	4.0
COc1cc(C(=O)O/N=C2\C=CC(=O)C=C2C)cc(OC)c1OC	7.0	-0.1	7.5	41.0*	5.1
O=C(NC(=S)NCCc1ccccn1)c1ccco1	-8.3	-5.8	-6.8	/	-4.5
O=C(N/N=C/c1ccc2c(c1)OCO2)C1COc2ccccc2O1 (configuration not stated)	21.8	6.3	-1.1	16.8	45.9*
CCCCOc1ccc(-c2nnn(C(C)C(=O)OCC)n2)cc1 (configuration not stated)	28.6	-0.8	4.2	10.8	4.6
